Experimental data as given in PMC4084622 (Journal of Medicinal Chemistry, 2014).
Converted amounts (≈) assume the structure as drawn. Where two headings read alike, the source gives them in different places.

Experiments:
[1] = test system: M. smegmatis cells, ΔpH; format: cell-based, Mycobacterium smegmatis
[2] = target: M. smegmatis MenA (MsMenA) (Mycolicibacterium smegmatis, UniProt A0QR52); details: read-out: MenA IC50; same assay as used here; cited from earlier work
[3] = test system: E. coli IMVs, ΔpH; test: ΔpH collapse in E. coli inverted membrane vesicles; format: biochemical, Escherichia coli; details: qualitative
[4] = target: T1, SaCrtM (Staphylococcus aureus, UniProt A9JQL9); test: SaCrtM inhibition; format: biochemical, S. aureus
T1 sequence (A9JQL9 1-287): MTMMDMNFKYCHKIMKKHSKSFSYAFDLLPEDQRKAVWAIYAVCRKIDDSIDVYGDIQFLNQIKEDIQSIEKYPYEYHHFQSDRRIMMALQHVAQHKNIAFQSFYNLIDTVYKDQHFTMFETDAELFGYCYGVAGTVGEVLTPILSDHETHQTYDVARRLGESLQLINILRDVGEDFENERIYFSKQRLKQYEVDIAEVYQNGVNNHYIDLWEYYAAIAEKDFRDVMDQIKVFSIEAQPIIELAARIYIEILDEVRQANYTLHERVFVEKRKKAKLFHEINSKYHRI

[5] = test system: C. albicans; test: microbe, parasite or virus in culture; format: cell-based; details: Candida albicans
[6] = target: malate dehydrogenase (Mycolicibacterium smegmatis, UniProt A0QVL2); test: Malate dehydrogenase activity, MTT reduction, M. smegmatis membranes; format: biochemical, Mycobacterium smegmatis
malate dehydrogenase, sequence (A0QVL2 whole entry): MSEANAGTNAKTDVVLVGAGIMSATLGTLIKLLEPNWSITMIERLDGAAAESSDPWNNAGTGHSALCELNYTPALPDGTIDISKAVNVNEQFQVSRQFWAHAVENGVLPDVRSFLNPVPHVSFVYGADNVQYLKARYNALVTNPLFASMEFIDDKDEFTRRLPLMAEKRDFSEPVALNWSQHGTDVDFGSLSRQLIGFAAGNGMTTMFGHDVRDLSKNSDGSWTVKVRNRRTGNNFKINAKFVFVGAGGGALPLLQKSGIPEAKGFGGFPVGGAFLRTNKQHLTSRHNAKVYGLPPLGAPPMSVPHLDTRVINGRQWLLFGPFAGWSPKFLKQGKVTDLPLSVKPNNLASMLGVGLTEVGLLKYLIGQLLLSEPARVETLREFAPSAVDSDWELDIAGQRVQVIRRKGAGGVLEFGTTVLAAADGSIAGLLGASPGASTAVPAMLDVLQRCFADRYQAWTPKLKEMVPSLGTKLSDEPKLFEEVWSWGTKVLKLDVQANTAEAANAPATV

[7] = test system: B. subtilis; test: microbe, parasite or virus in culture; format: cell-based; details: Bacillus subtilis
[8] = target: M. smegmatis membrane dehydrogenases (NADH, deamino-NADH, succinate, lactate substrates); test: Dehydrogenase activities, MTT reduction, M. smegmatis membranes; format: biochemical, Mycobacterium smegmatis; details: in general (all substrates except malate)
[9] = target: M. tuberculosis cis-farnesyl diphosphate synthase (Rv1086) (Mycobacterium tuberculosis, UniProt P9WFF5); test: cis-farnesyl diphosphate synthase inhibition; format: biochemical
M. tuberculosis cis-farnesyl diphosphate synthase (Rv1086), sequence (P9WFF5 whole entry): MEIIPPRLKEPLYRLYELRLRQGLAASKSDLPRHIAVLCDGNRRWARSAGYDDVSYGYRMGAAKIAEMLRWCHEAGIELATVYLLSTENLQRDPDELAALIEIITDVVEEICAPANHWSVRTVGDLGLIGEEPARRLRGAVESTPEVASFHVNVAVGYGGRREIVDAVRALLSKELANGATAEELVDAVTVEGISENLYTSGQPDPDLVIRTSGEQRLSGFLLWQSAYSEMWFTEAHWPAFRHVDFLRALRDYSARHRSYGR

[10] = target: E. coli undecaprenyl diphosphate synthase (UPPS) (Escherichia coli, UniProt P60472); test: E. coli UPPS inhibition; format: biochemical
E. coli undecaprenyl diphosphate synthase (UPPS), sequence (P60472 whole entry): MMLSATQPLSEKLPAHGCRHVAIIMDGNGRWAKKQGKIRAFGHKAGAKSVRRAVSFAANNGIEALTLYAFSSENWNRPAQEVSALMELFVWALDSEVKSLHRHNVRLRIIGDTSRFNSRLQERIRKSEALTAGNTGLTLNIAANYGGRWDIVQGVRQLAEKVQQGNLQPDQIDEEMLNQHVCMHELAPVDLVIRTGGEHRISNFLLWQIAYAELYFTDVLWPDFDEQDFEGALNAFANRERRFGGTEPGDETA

[11] = test system: M. tuberculosis; test: microbe, parasite or virus in culture; format: cell-based, Mycobacterium tuberculosis; details: for MIC: Mycobacterium tuberculosis
[12] = test system: S. aureus (MRSA USA300 strain); test: microbe, parasite or virus in culture; format: cell-based; details: Staphylococcus aureus, MRSA|USA300, read-out: Sa MIC, MRSA USA300 strain
[13] = target: T2, human SQS (Homo sapiens, UniProt P37268); test: Human SQS inhibition; format: biochemical
T2 sequence (P37268 1-417): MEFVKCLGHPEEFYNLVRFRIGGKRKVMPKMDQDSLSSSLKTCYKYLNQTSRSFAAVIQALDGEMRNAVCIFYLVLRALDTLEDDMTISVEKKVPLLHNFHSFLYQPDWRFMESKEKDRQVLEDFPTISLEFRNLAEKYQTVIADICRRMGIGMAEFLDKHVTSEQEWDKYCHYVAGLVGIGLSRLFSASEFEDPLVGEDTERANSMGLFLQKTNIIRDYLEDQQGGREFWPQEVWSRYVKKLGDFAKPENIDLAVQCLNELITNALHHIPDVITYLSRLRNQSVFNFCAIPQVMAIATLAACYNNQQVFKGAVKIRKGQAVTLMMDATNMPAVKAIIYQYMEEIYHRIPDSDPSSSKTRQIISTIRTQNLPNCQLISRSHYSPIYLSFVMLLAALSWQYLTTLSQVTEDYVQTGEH

[14] = target: S. aureus farnesyl diphosphate synthase (FPPS) (Staphylococcus aureus, UniProt Q2FY48); test: biochemical
S. aureus farnesyl diphosphate synthase (FPPS), sequence (Q2FY48 1-293): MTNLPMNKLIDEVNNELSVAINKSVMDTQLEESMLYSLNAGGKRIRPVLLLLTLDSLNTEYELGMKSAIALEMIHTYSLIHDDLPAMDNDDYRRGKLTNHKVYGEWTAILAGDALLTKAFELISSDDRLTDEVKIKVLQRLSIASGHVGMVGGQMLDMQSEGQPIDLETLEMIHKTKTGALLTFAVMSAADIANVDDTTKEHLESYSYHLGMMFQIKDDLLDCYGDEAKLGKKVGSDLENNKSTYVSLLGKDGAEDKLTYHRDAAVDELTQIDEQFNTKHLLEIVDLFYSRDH

[15] = target: M. tuberculosis cis-decaprenyl diphosphate synthase (Rv2361) (Mycobacterium tuberculosis, UniProt P9WFF7); test: cis-decaprenyl diphosphate synthase inhibition; format: biochemical
M. tuberculosis cis-decaprenyl diphosphate synthase (Rv2361), sequence (P9WFF7 whole entry): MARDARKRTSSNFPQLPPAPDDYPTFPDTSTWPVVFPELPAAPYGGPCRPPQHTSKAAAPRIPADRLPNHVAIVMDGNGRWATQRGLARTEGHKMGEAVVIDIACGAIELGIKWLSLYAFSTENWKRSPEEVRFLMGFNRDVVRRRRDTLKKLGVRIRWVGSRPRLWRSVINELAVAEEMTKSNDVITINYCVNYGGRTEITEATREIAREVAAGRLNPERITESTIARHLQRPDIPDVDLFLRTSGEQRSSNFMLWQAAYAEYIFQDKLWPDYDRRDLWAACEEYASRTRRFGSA

[16] = test system: E. coli; test: microbe, parasite or virus in culture; format: cell-based; details: Escherichia coli
[17] = target: S. aureus undecaprenyl diphosphate synthase (UPPS) (Staphylococcus aureus, UniProt P60477); test: S. aureus UPPS inhibition; format: biochemical
S. aureus undecaprenyl diphosphate synthase (UPPS), sequence (P60477 whole entry): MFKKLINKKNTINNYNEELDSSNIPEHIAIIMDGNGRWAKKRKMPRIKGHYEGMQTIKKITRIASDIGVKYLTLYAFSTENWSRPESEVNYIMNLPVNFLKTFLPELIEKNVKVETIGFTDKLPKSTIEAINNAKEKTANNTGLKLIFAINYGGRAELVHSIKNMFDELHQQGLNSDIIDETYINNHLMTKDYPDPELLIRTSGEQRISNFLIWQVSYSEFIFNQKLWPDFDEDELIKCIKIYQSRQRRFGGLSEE

[18] = test system: nonreplicating M. tuberculosis (streptomycin-starved 18b); format: cell-based, Mycobacterium tuberculosis; details: for effect on nonreplicating bacterial activity (CFU): 7 days
[19] = test system: S. cerevisiae; test: microbe, parasite or virus in culture; format: cell-based, Saccharomyces cerevisiae; details: for IC50: Saccharomyces cerevisiae
[20] = test system: MCF-7; test: cells; format: cell-based; details: Homo sapiens, MCF7, read-out: MCF-7 IC50
[21] = target: P. vivax geranylgeranyl diphosphate synthase (GGPPS) (Plasmodium vivax, UniProt A5K4U6); test: biochemical
P. vivax geranylgeranyl diphosphate synthase (GGPPS), sequence (A5K4U6 1-375): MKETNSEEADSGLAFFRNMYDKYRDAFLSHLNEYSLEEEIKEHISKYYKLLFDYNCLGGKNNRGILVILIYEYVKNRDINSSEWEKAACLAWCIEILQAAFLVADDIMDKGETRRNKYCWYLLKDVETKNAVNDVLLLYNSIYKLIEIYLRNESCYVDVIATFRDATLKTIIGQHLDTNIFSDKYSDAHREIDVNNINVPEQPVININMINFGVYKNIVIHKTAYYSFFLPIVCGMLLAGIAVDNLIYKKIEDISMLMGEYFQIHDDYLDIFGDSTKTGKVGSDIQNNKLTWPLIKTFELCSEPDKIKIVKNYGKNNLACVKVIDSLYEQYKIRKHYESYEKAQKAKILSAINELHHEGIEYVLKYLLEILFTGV

[22] = test system: M. smegmatis; details: cited from earlier work
[23] = test system: M. tuberculosis; details: cited from earlier work
[24] = test system: M. smegmatis cells, ATP synthesis; test: ATP/ADP determination in M. smegmatis cells; format: cell-based, Mycobacterium smegmatis
Method in brief: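 Cells grown 8 h in Middlebrook 7H9-ADC-Tween 80 and diluted to OD600 of 2. Test compounds added at several concentrations, with incubation at 37 °C and 200 rpm. ATP/ADP ratio read with a commercial ADP/ATP ratio kit after 10 and 60 min.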

[25] = read-out: Mt MIC (in parentheses)
[26] = read-out: Ca IC50 (in parentheses)
[27] = read-out: Bs IC50 (in parentheses)
[28] = read-out: Sc IC50 (in parentheses)
[29] = read-out: Ec IC50 (in parentheses)

M. smegmatis MenA (MsMenA), sequence (A0QR52 1-289): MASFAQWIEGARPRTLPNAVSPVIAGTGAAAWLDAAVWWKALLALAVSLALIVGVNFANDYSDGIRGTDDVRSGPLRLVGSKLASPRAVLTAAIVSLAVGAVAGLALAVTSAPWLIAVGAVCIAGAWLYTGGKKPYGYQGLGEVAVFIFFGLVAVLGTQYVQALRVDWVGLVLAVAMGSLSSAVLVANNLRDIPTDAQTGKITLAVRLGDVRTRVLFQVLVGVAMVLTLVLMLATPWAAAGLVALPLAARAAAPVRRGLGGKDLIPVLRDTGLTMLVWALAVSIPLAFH

SMILES | IC50 ([5]; read-out: Ca IC50) [µg/mL] | IC50 ([7]; read-out: Bs IC50) [µg/mL] | MIC ([11]; read-out: Mt MIC) [µg/mL] | MIC [12] [µg/mL] | IC50 ([16]; read-out: Ec IC50) [µg/mL] | IC50 [20] [µg/mL] | IC50 ([19]; read-out: Sc IC50) [µg/mL] | further results
N#CC(C#N)=NNc1cccc(Cl)c1 [CCCP, m-chlorophenylcarbonyl cyanide phenylhydrazone] | – | – | – | – | – | – | – | effect on pH gradient (ΔpH) [1]: collapsed
C=CCN(C)CCCCCCOc1ccc(C(=O)c2ccc(Br)cc2)c(F)c1 [Ro 48-8071] | – | – | – | – | – | – | – | IC50 [2]: 9 µM
CC(C)(C)c1cc(C=C(C#N)C#N)cc(C(C)(C)C)c1O [SF6847, reference compound] | – | – | – | – | – | – | – | effect on ΔpH [3]: very rapid (seconds) collapse in ΔpH
CC(C)=CCC/C(C)=C/CNCCNC1C2CC3CC(C2)CC1C3 (stereo not drawn) [compound 1, SQ109] | 3.3 | 7.6 | 0.1 to 0.2 | > 120 | 2.8 | 6 (≈ 18.2 µM) | – | activity [4]: ~100 µM; IC50 [6]: 30.3 µM; IC50 [8]: ~30 µg/mL (≈ 90.8 µM); IC50 [9]: ≥ 50 µM; IC50 [10]: ≥ 50 µM; MIC [11, 25]: 0.3 to 0.6 µM; activity [13]: ~100 µM; IC50 [14]: ≥ 50 µM; IC50 [15]: ≥ 50 µM; effect on pH gradient (ΔpH) [1]: collapsed; IC50 [17]: ≥ 50 µM; effect on nonreplicating bacterial activity (CFU) ([18]; 1 μg/mL, absence of MK-4): only a small effect; effect on nonreplicating bacterial activity (CFU) ([18]; 1 μg/mL, presence of 1 mM MK-4): essentially no effect; reduction of cell activity (CFU) ([18]; 10 μg/mL, 7 days exposure, absence of MK-4): ~4 log units; effect on nonreplicating bacterial activity (CFU) ([18]; 10 μg/mL, presence of 1 mM MK-4): small effect; Sc IC50 [19]: 1.1 µg/mL; IC50 [21]: ≥ 50 µM
CC[C@@H](CO)NCCN[C@@H](CC)CO [compound 2, ethambutol] | – | – | – | – | – | – | – | Ms MIC [22]: 1 µg/mL; Mt MIC [23]: 2 µg/mL
CC(C)=CCC/C(C)=C/CNCCOC1C2CC3CC(C2)CC1C3 (stereo not drawn) [compound 3] | 12 | 16 | 0.02 to 0.05 | ~8 (≈ 24.1 µM) | 2.8 | 10 (≈ 30.2 µM) | 1.8 | activity ([4]; SaCrtM, weak activity): ~100 µM; MIC [11, 25]: 0.06 to 0.15 µM; activity ([13]; human SQS, weak activity): ~100 µM; effect on ATP synthesis [24]: inhibition of ATP synthesis
CC(C)=CCC/C(C)=C/COCCNC1C2CC3CC(C2)CC1C3 (stereo not drawn) [compound 4] | > 66 | > 66 | ~0.2 | > 120 | 4.3 | 112 (≈ 338 µM) | > 33 | activity ([4]; SaCrtM, weak activity): ~100 µM; IC50 [5, 26]: > 199 µM; IC50 [7, 27]: > 199 µM; Mt MIC [11]: 0.19 µg/mL; activity ([13]; human SQS, weak activity): ~100 µM; IC50 [19, 28]: > 100 µM
CC(C)=CCC/C(C)=C/COCCOC1C2CC3CC(C2)CC1C3 (stereo not drawn) [compound 5] | > 66 | > 66 | – | > 64 | > 332 | 73 (≈ 220 µM) | > 332 | IC50 [5, 26]: > 198 µM; IC50 [7, 27]: > 199 µM; effect on ΔpH [3]: no effect; IC50 [16, 29]: > 1 mM; IC50 [19, 28]: > 1000 µM
CC(C)=CCC/C(C)=C/CNCCCOC1C2CC3CC(C2)CC1C3 (stereo not drawn) [compound 6] | 6.5 | 3 | 1.6 | ~8 (≈ 23.2 µM) | 2.3 | 3.4 (≈ 9.84 µM) | 2.7 | –
CC(C)=CCC/C(C)=C/C[N+](C)(C)CCOC1C2CC3CC(C2)CC1C3.[I-] (stereo not drawn) [compound 7] | 18 | 4.2 | 0.78 | 8 | 37 | 3.2 | 15 | –
CC(C)=CCC/C(C)=C/CNC(=O)COC1C2CC3CC(C2)CC1C3 (stereo not drawn) [compound 8] | > 69 | > 69 | 0.78 | > 120 | > 345 | 12 (≈ 34.7 µM) | > 69 | IC50 [5, 26]: > 200 µM; IC50 [7, 27]: > 200 µM; IC50 [16, 29]: > 1 mM; IC50 [19, 28]: > 200 µM
CC(C)=CCC/C(C)=C/COCC(=O)NC1C2CC3CC(C2)CC1C3 (stereo not drawn) [compound 9] | > 69 | 17 | 12 | > 120 | > 345 | 9.3 (≈ 26.9 µM) | > 69 | IC50 [5, 26]: > 200 µM; IC50 [16, 29]: > 1 mM; IC50 [19, 28]: > 200 µM
CC(C)=CCC/C(C)=C/CNCCOC(C)(C)C [compound 10] | > 50 | > 50 | 6.2 | > 16 | > 126 | 45 (≈ 178 µM) | 44 | IC50 [5, 26]: > 198 µM; IC50 [7, 27]: > 198 µM; IC50 [16, 29]: > 0.498 mM
CC(C)=CCC/C(C)=C/CNCCOc1ccccc1 [compound 11] | 20 | 17 | 6.2 | 32 (≈ 117 µM) | 60 | 6.3 (≈ 23 µM) | 3 | –
CC(C)=CCC/C(C)=C/CNCCOc1cccc2ccccc12 [compound 12] | 12 | 2.4 | 6.2 | ~8 (≈ 24.7 µM) | 15 | 7.1 (≈ 21.9 µM) | 3.7 | –
CC(C)=CCC/C(C)=C/CNCCO[C@@H]1C[C@@H]2CC[C@@]1(C)C2(C)C [compound 13] | 6.3 | 1.8 | – | ~8 (≈ 24 µM) | 12 | 1.3 (≈ 3.9 µM) | 1 to 3 | effect on pH gradient (ΔpH) [1]: collapsed; Sc IC50 [19]: 0.89 µg/mL
CO[C@@H]1C[C@@H](C[C@H]2CC[C@H](C)[C@H]([C@@H](C)C(=O)O)O2)O[C@]2(O[C@](C)([C@H]3CC[C@@](C)([C@@H]4O[C@@H]([C@H]5O[C@@](O)(CO)[C@H](C)C[C@@H]5C)C[C@@H]4C)O3)C[C@H]2C)[C@@H]1C [nigericin] | – | – | – | – | – | – | – | effect on pH gradient (ΔpH) [1]: collapsed
CC(C)[C@@H]1NC(=O)[C@H](C)OC(=O)[C@@H](C(C)C)NC(=O)[C@@H](C(C)C)OC(=O)[C@H](C(C)C)NC(=O)[C@H](C)OC(=O)[C@@H](C(C)C)NC(=O)[C@@H](C(C)C)OC(=O)[C@H](C(C)C)NC(=O)[C@H](C)OC(=O)[C@@H](C(C)C)NC(=O)[C@@H](C(C)C)OC1=O [valinomycin] | – | – | – | – | – | – | – | effect on pH gradient (ΔpH) [1]: no effect
